Measurements: ChEMBL document CHEMBL1275269, “Cyclization of some carbothioamide derivatives containing antipyrine and triazole moieties and investigation of their antimicrobial activities” (2010)
Activity calls are given as the source filed them. The rule behind the calls is not given here.

Key:
Candida albicans = assay: Antifungal activity against Candida albicans ATCC 60193 after 18 hrs by agar-well diffusion method; type: functional
Summary of the method: (§1)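 Yeast flood-inoculated onto Sabouraud dextrose agar and dried. Five-millimetre wells were cut with a sterile cork-borer, and test substance was delivered into each well.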

Candida tropicalis = assay: Antifungal activity against Candida tropicalis ATCC 13803 after 18 hrs by agar-well diffusion method; type: functional; summary of the method: as §1
Saccharomyces cerevisiae = assay: Antifungal activity against Saccharomyces cerevisiae RSKK 251 after 18 hrs by agar-well diffusion method; type: functional
Summary of the method: (§2)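 Organisms flood-inoculated onto the agar surface and dried. Five-millimetre wells were cut with a sterile cork-borer, and test substance was delivered into each well.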

Escherichia coli = assay: Antibacterial activity against Escherichia coli ATCC 25922 after 18 hrs by agar-well diffusion method; type: functional; as to IZ: test concentration or dose not given here
Summary of the method: (§3)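 Microorganisms flood-inoculated onto the surface of Mueller-Hinton agar or Sabouraud dextrose agar, then dried. 5 mm diameter wells cut into the agar with a sterile cork-borer.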

Klebsiella aerogenes = assay: Antibacterial activity against Enterobacter aerogenes ATCC 13048 after 18 hrs by agar-well diffusion method; type: functional; summary of the method: as §3; as to IZ: test concentration or dose not given here
[1] = test system: Yersinia pseudotuberculosis; assay: Antibacterial activity against Yersinia pseudotuberculosis ATCC 911 after 18 hrs by agar-well diffusion method; type: functional; summary of the method: as §2
Pseudomonas aeruginosa = assay: Antibacterial activity against Pseudomonas aeruginosa ATCC 43288 after 18 hrs by agar-well diffusion method; type: functional; summary of the method: as §3; as to IZ: test concentration or dose not given here
Staphylococcus aureus = assay: Antibacterial activity against Staphylococcus aureus ATCC 25923 after 18 hrs by agar-well diffusion method; type: functional; summary of the method: as §3; as to IZ: test concentration or dose not given here
Enterococcus faecalis = assay: Antibacterial activity against Enterococcus faecalis ATCC 29212 after 18 hrs by agar-well diffusion method; type: functional; summary of the method: as §3; as to IZ: test concentration or dose not given here
Bacillus cereus = assay: Antibacterial activity against Bacillus cereus 702 after 18 hrs by agar-well diffusion method; type: functional; summary of the method: as §3; as to IZ: test concentration or dose not given here
[2] = test system: Mycolicibacterium smegmatis; assay: Antibacterial activity against Mycobacterium smegmatis ATCC 607 after 18 hrs by agar-well diffusion method; type: functional; summary of the method: as §3; as to IZ: test concentration or dose not given here
Aspergillus niger = assay: Antifungal activity against Aspergillus niger RSKK 4017 after 18 hrs by agar-well diffusion method; type: functional, organism-based; summary of the method: as §3

## OC(Cn1cncn1)(Cn1cncn1)c1ccc(F)cc1F [FLUCONAZOLE]
Candida albicans
  inhibition zone (IZ): 25 mm
Candida tropicalis
  inhibition zone (IZ): 25 mm
Saccharomyces cerevisiae
  inhibition zone (IZ): >25 mm

## Cc1c(-n2c(Cc3ccc(Cl)cc3)nn(CC(=O)NNC(=S)Nc3ccc(F)cc3)c2=O)c(=O)n(-c2ccccc2)n1C
Escherichia coli
  inhibition zone (IZ): 15 mm
Klebsiella aerogenes
  inhibition zone (IZ): 8 mm
[1]
  inhibition zone (IZ): 10 mm
Pseudomonas aeruginosa
  inhibition zone (IZ): 10 mm
Staphylococcus aureus
  inhibition zone (IZ): 10 mm
Enterococcus faecalis
  inhibition zone (IZ): 8 mm
Bacillus cereus
  inhibition zone (IZ): 10 mm
[2]
  inhibition zone (IZ): 15 mm
Candida albicans
  Activity: Active
Candida tropicalis
  Activity: Active
Saccharomyces cerevisiae
  Activity: Active
Aspergillus niger
  Activity: Active

## Cc1c(-n2c(Cc3ccc(Cl)cc3)nn(CC(=O)NNC(=S)Nc3ccccc3)c2=O)c(=O)n(-c2ccccc2)n1C
Escherichia coli
  inhibition zone (IZ): 10 mm
Klebsiella aerogenes
  Activity: Active
[1]
  inhibition zone (IZ): 8 mm
Pseudomonas aeruginosa
  inhibition zone (IZ): 8 mm
Staphylococcus aureus
  inhibition zone (IZ): 8 mm
Enterococcus faecalis
  inhibition zone (IZ): 8 mm
Bacillus cereus
  inhibition zone (IZ): 10 mm
[2]
  inhibition zone (IZ): 10 mm
Candida albicans
  Activity: Active
Candida tropicalis
  Activity: Active
Saccharomyces cerevisiae
  Activity: Active
Aspergillus niger
  Activity: Active

## Cc1c(-n2c(Cc3ccc(Cl)cc3)nn(CC(=O)N/N=c3/scc(-c4ccc([N+](=O)[O-])cc4)n3-c3ccccc3)c2=O)c(=O)n(-c2ccccc2)n1C
Escherichia coli
  inhibition zone (IZ): 15 mm
Klebsiella aerogenes
  Activity: Active
[1]
  inhibition zone (IZ): 30 mm
Pseudomonas aeruginosa
  inhibition zone (IZ): 20 mm
Staphylococcus aureus
  inhibition zone (IZ): 30 mm
Enterococcus faecalis
  inhibition zone (IZ): 18 mm
Bacillus cereus
  inhibition zone (IZ): 20 mm
[2]
  inhibition zone (IZ): 25 mm
Candida albicans
  Activity: Active
Candida tropicalis
  Activity: Active
Saccharomyces cerevisiae
  Activity: Active
Aspergillus niger
  Activity: Active

## CN[C@@H]1[C@H](O[C@H]2[C@H](O[C@H]3[C@H](O)[C@@H](O)[C@H](N=C(N)N)[C@@H](O)[C@@H]3N=C(N)N)O[C@@H](C)[C@]2(O)C=O)O[C@@H](CO)[C@H](O)[C@H]1O [STREPTOMYCIN]
[2]
  inhibition zone (IZ): 35 mm

## Cc1c(-n2c(Cc3ccc(Cl)cc3)nn(Cc3nnc(S)n3-c3ccccc3)c2=O)c(=O)n(-c2ccccc2)n1C
Escherichia coli
  inhibition zone (IZ): 25 mm
Klebsiella aerogenes
  inhibition zone (IZ): 25 mm
[1]
  inhibition zone (IZ): 30 mm
Pseudomonas aeruginosa
  inhibition zone (IZ): 30 mm
Staphylococcus aureus
  inhibition zone (IZ): 25 mm
Enterococcus faecalis
  inhibition zone (IZ): 20 mm
Bacillus cereus
  inhibition zone (IZ): 30 mm
[2]
  inhibition zone (IZ): 34 mm
Candida albicans
  Activity: Active
Candida tropicalis
  Activity: Active
Saccharomyces cerevisiae
  Activity: Active
Aspergillus niger
  Activity: Active

## Cc1c(-n2c(Cc3ccc(Cl)cc3)nn(Cc3nnc(S)n3-c3ccc(F)cc3)c2=O)c(=O)n(-c2ccccc2)n1C
Escherichia coli
  inhibition zone (IZ): 35 mm
Klebsiella aerogenes
  inhibition zone (IZ): 30 mm
[1]
  inhibition zone (IZ): 30 mm
Pseudomonas aeruginosa
  inhibition zone (IZ): 28 mm
Staphylococcus aureus
  inhibition zone (IZ): 30 mm
Enterococcus faecalis
  inhibition zone (IZ): 28 mm
Bacillus cereus
  inhibition zone (IZ): 30 mm
[2]
  inhibition zone (IZ): 30 mm
Candida albicans
  Activity: Active
Candida tropicalis
  Activity: Active
Saccharomyces cerevisiae
  Activity: Active
Aspergillus niger
  Activity: Active

## Cc1c(-n2c(Cc3ccc(Cl)cc3)nn(CC(=O)N/N=c3/scc(-c4ccc(Cl)cc4)n3-c3ccccc3)c2=O)c(=O)n(-c2ccccc2)n1C
Escherichia coli
  inhibition zone (IZ): 15 mm
Klebsiella aerogenes
  Activity: Active
[1]
  inhibition zone (IZ): 12 mm
Pseudomonas aeruginosa
  Activity: Active
Staphylococcus aureus
  Activity: Active
Enterococcus faecalis
  Activity: Active
Bacillus cereus
  Activity: Active
[2]
  inhibition zone (IZ): 10 mm
Candida albicans
  Activity: Active
Candida tropicalis
  Activity: Active
Saccharomyces cerevisiae
  Activity: Active
Aspergillus niger
  Activity: Active

## Cc1c(-n2c(Cc3ccc(Cl)cc3)nn(Cc3nnc(S)n3Cc3ccccc3)c2=O)c(=O)n(-c2ccccc2)n1C
Escherichia coli
  inhibition zone (IZ): 35 mm
Klebsiella aerogenes
  inhibition zone (IZ): 30 mm
[1]
  inhibition zone (IZ): 30 mm
Pseudomonas aeruginosa
  inhibition zone (IZ): 30 mm
Staphylococcus aureus
  inhibition zone (IZ): 30 mm
Enterococcus faecalis
  inhibition zone (IZ): 28 mm
Bacillus cereus
  inhibition zone (IZ): 30 mm
[2]
  inhibition zone (IZ): 33 mm
Candida albicans
  Activity: Active
Candida tropicalis
  Activity: Active
Saccharomyces cerevisiae
  Activity: Active
Aspergillus niger
  Activity: Active

## Cc1c(-n2c(Cc3ccc(Cl)cc3)nn(Cc3nnc(Nc4ccccc4)s3)c2=O)c(=O)n(-c2ccccc2)n1C
Escherichia coli
  inhibition zone (IZ): 25 mm
Klebsiella aerogenes
  inhibition zone (IZ): 25 mm
[1]
  inhibition zone (IZ): 25 mm
Pseudomonas aeruginosa
  inhibition zone (IZ): 35 mm
Staphylococcus aureus
  Activity: Active
Enterococcus faecalis
  Activity: Active
Bacillus cereus
  Activity: Active
[2]
  inhibition zone (IZ): 25 mm
Candida albicans
  Activity: Active
Candida tropicalis
  Activity: Active
Saccharomyces cerevisiae
  Activity: Active
Aspergillus niger
  Activity: Active

## Cc1c(-n2c(Cc3ccc(Cl)cc3)nn(Cc3nnc(NCc4ccccc4)s3)c2=O)c(=O)n(-c2ccccc2)n1C
Escherichia coli
  inhibition zone (IZ): 25 mm
Klebsiella aerogenes
  inhibition zone (IZ): 25 mm
[1]
  inhibition zone (IZ): 25 mm
Pseudomonas aeruginosa
  inhibition zone (IZ): 30 mm
Staphylococcus aureus
  Activity: Active
Enterococcus faecalis
  Activity: Active
Bacillus cereus
  Activity: Active
[2]
  inhibition zone (IZ): 25 mm
Candida albicans
  Activity: Active
Candida tropicalis
  Activity: Active
Saccharomyces cerevisiae
  Activity: Active
Aspergillus niger
  Activity: Active

## CC1(C)S[C@@H]2[C@H](NC(=O)[C@H](N)c3ccccc3)C(=O)N2[C@H]1C(=O)O [AMPICILLIN]
Escherichia coli
  inhibition zone (IZ): 10 mm
Klebsiella aerogenes
  inhibition zone (IZ): 10 mm
[1]
  inhibition zone (IZ): 18 mm
Pseudomonas aeruginosa
  inhibition zone (IZ): 18 mm
Staphylococcus aureus
  inhibition zone (IZ): 35 mm
Enterococcus faecalis
  inhibition zone (IZ): 10 mm
Bacillus cereus
  inhibition zone (IZ): 15 mm

## Cc1c(-n2c(Cc3ccc(Cl)cc3)nn(CC(=O)NN)c2=O)c(=O)n(-c2ccccc2)n1C
Escherichia coli
  Activity: Active
Klebsiella aerogenes
  Activity: Active
[1]
  Activity: Active
Pseudomonas aeruginosa
  Activity: Active
Staphylococcus aureus
  Activity: Active
Enterococcus faecalis
  Activity: Active
Bacillus cereus
  Activity: Active
[2]
  Activity: Active
Candida albicans
  Activity: Active
Candida tropicalis
  Activity: Active
Saccharomyces cerevisiae
  Activity: Active
Aspergillus niger
  Activity: Active

## Cc1c(-n2c(Cc3ccc(Cl)cc3)nn(Cc3nnc(Nc4ccc(F)cc4)s3)c2=O)c(=O)n(-c2ccccc2)n1C
Escherichia coli
  inhibition zone (IZ): 20 mm
Klebsiella aerogenes
  inhibition zone (IZ): 25 mm
[1]
  inhibition zone (IZ): 25 mm
Pseudomonas aeruginosa
  inhibition zone (IZ): 20 mm
Staphylococcus aureus
  Activity: Active
Enterococcus faecalis
  Activity: Active
Bacillus cereus
  Activity: Active
[2]
  inhibition zone (IZ): 25 mm
Candida albicans
  Activity: Active
Candida tropicalis
  Activity: Active
Saccharomyces cerevisiae
  Activity: Active
Aspergillus niger
  Activity: Active

## Cc1c(-n2c(Cc3ccc(Cl)cc3)nn(CC(=O)NNC(=S)NCc3ccccc3)c2=O)c(=O)n(-c2ccccc2)n1C
Escherichia coli
  inhibition zone (IZ): 15 mm
Klebsiella aerogenes
  inhibition zone (IZ): 10 mm
[1]
  inhibition zone (IZ): 10 mm
Pseudomonas aeruginosa
  inhibition zone (IZ): 10 mm
Staphylococcus aureus
  inhibition zone (IZ): 10 mm
Enterococcus faecalis
  inhibition zone (IZ): 8 mm
Bacillus cereus
  inhibition zone (IZ): 10 mm
[2]
  inhibition zone (IZ): 15 mm
Candida albicans
  Activity: Active
Candida tropicalis
  Activity: Active
Saccharomyces cerevisiae
  Activity: Active
Aspergillus niger
  Activity: Active

## Cc1c(-n2c(Cc3ccc(Cl)cc3)nn(Cc3nnc(S)o3)c2=O)c(=O)n(-c2ccccc2)n1C
Escherichia coli
  inhibition zone (IZ): 35 mm
Klebsiella aerogenes
  inhibition zone (IZ): 30 mm
[1]
  inhibition zone (IZ): 30 mm
Pseudomonas aeruginosa
  inhibition zone (IZ): 30 mm
Staphylococcus aureus
  inhibition zone (IZ): 30 mm
Enterococcus faecalis
  inhibition zone (IZ): 28 mm
Bacillus cereus
  inhibition zone (IZ): 30 mm
[2]
  inhibition zone (IZ): 38 mm
Candida albicans
  Activity: Active
Candida tropicalis
  Activity: Active
Saccharomyces cerevisiae
  Activity: Active
Aspergillus niger
  Activity: Active

## Cc1c(-n2c(Cc3ccc(Cl)cc3)n[nH]c2=O)c(=O)n(-c2ccccc2)n1C
Escherichia coli
  Activity: Active
Klebsiella aerogenes
  Activity: Active
[1]
  Activity: Active
Pseudomonas aeruginosa
  Activity: Active
Staphylococcus aureus
  Activity: Active
Enterococcus faecalis
  Activity: Active
Bacillus cereus
  Activity: Active
[2]
  Activity: Active
Candida albicans
  Activity: Active
Candida tropicalis
  Activity: Active
Saccharomyces cerevisiae
  Activity: Active
Aspergillus niger
  Activity: Active

## CCOC(=O)Cn1nc(Cc2ccc(Cl)cc2)n(-c2c(C)n(C)n(-c3ccccc3)c2=O)c1=O
Escherichia coli
  Activity: Active
Klebsiella aerogenes
  Activity: Active
[1]
  Activity: Active
Pseudomonas aeruginosa
  Activity: Active
Staphylococcus aureus
  Activity: Active
Enterococcus faecalis
  Activity: Active
Bacillus cereus
  Activity: Active
[2]
  Activity: Active
Candida albicans
  Activity: Active
Candida tropicalis
  Activity: Active
Saccharomyces cerevisiae
  Activity: Active
Aspergillus niger
  Activity: Active
